Measured values published in ChEMBL document CHEMBL1123645, “Phenylephrine derivatives as leukotriene D4 antagonists” (J Med Chem, 1987).
The source made the active and inactive calls. No cut-off for these calls is given here.

Assays:
[1] = target: Cysteinyl leukotriene receptor (Homo sapiens) (UniProt Q9Y271+Q9NS75); assay: Inhibition of Ovalbumin (OA) induced bronchospasm in the guinea pig when administered intraduodenally (50 mg/kg); assay type: functional, organism-based; conditions: Cavia porcellus; target entry is the homologue from another species
Chain of Cysteinyl leukotriene receptor (Homo sapiens) (Q9NS75 whole entry, looked up): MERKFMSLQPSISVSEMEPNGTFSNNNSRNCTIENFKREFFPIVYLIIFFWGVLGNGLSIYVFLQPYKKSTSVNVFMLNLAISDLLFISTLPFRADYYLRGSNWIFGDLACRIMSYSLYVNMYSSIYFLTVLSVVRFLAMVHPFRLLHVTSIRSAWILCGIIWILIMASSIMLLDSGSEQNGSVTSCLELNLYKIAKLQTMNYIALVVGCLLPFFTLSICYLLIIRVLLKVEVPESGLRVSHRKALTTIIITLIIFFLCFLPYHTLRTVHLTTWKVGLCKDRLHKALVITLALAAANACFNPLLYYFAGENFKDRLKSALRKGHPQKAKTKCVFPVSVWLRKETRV
Chain of Cysteinyl leukotriene receptor (Homo sapiens) (Q9Y271 whole entry, looked up): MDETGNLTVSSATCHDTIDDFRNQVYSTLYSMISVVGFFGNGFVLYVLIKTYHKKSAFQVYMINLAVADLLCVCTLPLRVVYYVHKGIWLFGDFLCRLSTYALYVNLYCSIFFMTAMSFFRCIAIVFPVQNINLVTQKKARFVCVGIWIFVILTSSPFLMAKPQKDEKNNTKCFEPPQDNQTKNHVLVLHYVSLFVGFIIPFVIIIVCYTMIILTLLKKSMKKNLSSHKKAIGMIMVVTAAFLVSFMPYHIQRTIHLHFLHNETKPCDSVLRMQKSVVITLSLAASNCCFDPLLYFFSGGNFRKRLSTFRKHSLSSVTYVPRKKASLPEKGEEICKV
How it was run: (§1)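 Guinea pig bronchoconstriction induced by LTD4 or by ovalbumin. Antagonist was given intraduodenally 10 min before the agonist. […] Single-dose lines give percent inhibition at the stated id dose.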

[2] = system: Cavia porcellus; assay: Inhibition of LTD4 (leukotriene) induced bronchospasm in the guinea pig when administered intraduodenally (50 mg/kg)
[3] = system: Cavia porcellus; assay: Inhibition of LTD4 (leukotriene) induced bronchospasm in the guinea pig when administered intraduodenally at 25 mg/kg
[4] = system: Cavia porcellus; assay: Inhibition of Ovalbumin (OA) induced bronchospasm in the guinea pig when administered intraduodenally at 25 mg/kg; assay type: functional; conditions: route intraduodenal; how it was run: as §1
[5] = system: Cavia porcellus; assay: Inhibition of Ovalbumin (OA) induced bronchospasm in the guinea pig when administered perorally at 25 mg/kg; assay type: functional; conditions: route oral
How it was run: (§2)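 Guinea pig bronchoconstriction induced by LTD4 or by ovalbumin. Antagonist was dosed orally to awake animals 120 min before the agonist, which is 95 min before anesthetic. […] Single-dose lines give percent inhibition at the stated oral dose.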

[6] = system: Cavia porcellus; assay: Antagonist activity was determined by the ability to inhibit of ovalbumin induced bronchospasm when administered intraduodenally with respect to LY-171883 compound; assay type: functional; conditions: intraduodenal; how it was run: as §1
[7] = system: Cavia porcellus; assay: Antagonist activity was determined by the ability to inhibit of ovalbumin induced bronchospasm when administered perorally with respect to LY-171883 compound; assay type: functional; conditions: po; how it was run: as §2
[8] = system: Cavia porcellus; assay: Relative inhibitory potency against LTD4 (leukotriene D4) induced bronchospasm when administered intraduodenally with respect to LY-171883 compound; assay type: functional
[9] = system: Cavia porcellus; assay: Relative inhibitory potency against LTD4 (leukotriene D4) induced bronchospasm when administered perorally with respect to LY-171883 compound; assay type: functional
[10] = system: Cavia porcellus; assay: Relative inhibitory potency against ovalbumin induced bronchospasm when administered intraduodenally with respect to LY-171883 compound; assay type: functional
[11] = system: Cavia porcellus; assay: Relative inhibitory potency against ovalbumin induced bronchospasm when administered perorally with respect to LY-171883 compound; assay type: functional
[12] = system: Cavia porcellus; assay: Antagonist activity was determined by the ability to inhibit of LTD4 (leukotriene D4) induced bronchospasm when administered intraduodenally with respect to LY-171883 compound; assay type: functional; conditions: intraduodenal; how it was run: as §1
[13] = system: Cavia porcellus; assay: Antagonist activity was determined by the ability to inhibit of LTD4 (leukotriene D4) induced bronchospasm when administered perorally with respect to LY-171883 compound; assay type: functional; conditions: po; how it was run: as §2
[14] = organism: Cavia porcellus; assay: Antagonist activity towards LTD4-induced contraction of isolated guinea pig; assay type: functional
How it was run: (§3)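 Guinea pig tracheal spirals stretched to near-optimal length and equilibrated 1.5 h, washed every 15 min. Indomethacin (5 μM) was present in all tissues. Cumulative LTD4 dose-response curves were recorded isometrically via force transducers. Paired proximal/distal strips from one animal got solvent control or drug. Values are negative log, mean ± SEM, and were compared by Student's t test.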

[15] = organism: Cavia porcellus; assay: relative potency antagonist on LTD4-induced contraction of isolated guinea pig trachea; assay type: functional; how it was run: as §3
[16] = system: Cavia porcellus; assay: Inhibition of LTD4 (leukotriene) induced bronchospasm in the guinea pig when administered perorally at 25 mg/kg; NA means not active; assay type: functional, organism-based; design: dose 25 mg/kg; how it was run: as §2
[17] = system: Cavia porcellus; assay: Inhibition of Ovalbumin (OA) induced bronchospasm in the guinea pig when administered perorally (50 mg/kg); assay type: functional; how it was run: as §2
[18] = system: Cavia porcellus; assay: Inhibition of LTD4 (leukotriene) induced bronchospasm in the guinea pig when administered perorally (25 mg/kg), A minus(-)number indicates potentiation.; NA means not active; assay type: functional, organism-based; how it was run: as §2
[19] = system: Cavia porcellus; assay: Inhibition of LTD4 (leukotriene) induced bronchospasm in the guinea pig when administered perorally (50 mg/kg)
[20] = system: Cavia porcellus; assay: as above; remark: listed apart in the source
[21] = system: Cavia porcellus; assay: Inhibition of LTD4 (leukotriene) induced bronchospasm in the guinea pig when administered intraduodenally (50 mg/kg); Not active; assay type: functional, organism-based; how it was run: as §1
[22] = system: Cavia porcellus; assay: Inhibition of LTD4 (leukotriene) induced bronchospasm in the guinea pig when administered intraduodenally (50 mg/kg); assay type: functional; how it was run: as §1
[23] = system: Cavia porcellus; assay: Inhibition of LTD4 (leukotriene) induced bronchospasm in the guinea pig when administered intraduodenally (50 mg/kg) NA means not active; assay type: functional, organism-based; how it was run: as §1
[24] = system: Cavia porcellus; assay: Inhibition of Ovalbumin (OA) induced bronchospasm in the guinea pig when administered intraduodenally (50 mg/kg); NA means not active; assay type: functional, organism-based; how it was run: as §1
[25] = system: Cavia porcellus; assay: Inhibition of LTD4 (leukotriene) induced bronchospasm in the guinea pig when administered perorally (50 mg/kg); NA means not active; assay type: functional, organism-based; how it was run: as §2
[26] = system: Cavia porcellus; assay: Inhibition of Ovalbumin (OA) induced bronchospasm in the guinea pig when administered intraduodenally at 25 mg/kg; NA means not active; assay type: functional, organism-based; design: dose 25 mg/kg; how it was run: as §1
[27] = system: Cavia porcellus; assay: Antagonist activity was determined by the ability to inhibit of ovalbumin induced bronchospasm when administered per orally; assay type: functional; conditions: po; how it was run: as §2
[28] = system: Cavia porcellus; assay: Antagonist activity was determined by the ability to inhibit of ovalbumin induced bronchospasm when administered intraduodenally; assay type: functional; conditions: intraduodenal; how it was run: as §1
[29] = system: Cavia porcellus; assay: Relative inhibitory potency against LTD4 (leukotriene D4) induced bronchospasm when administered intraduodenally; assay type: functional
[30] = system: Cavia porcellus; assay: Relative inhibitory potency against LTD4 (leukotriene D4) induced bronchospasm when administered per orally; assay type: functional
[31] = system: Cavia porcellus; assay: Relative inhibitory potency against ovalbumin induced bronchospasm when administered intraduodenally; assay type: functional
[32] = system: Cavia porcellus; assay: Relative inhibitory potency against ovalbumin induced bronchospasm when administered per orally; assay type: functional
[33] = system: Cavia porcellus; assay: Antagonist activity was determined by the ability to inhibit of LTD4 (leukotriene D4) induced bronchospasm when administered intraduodenally; assay type: functional; conditions: intraduodenal; how it was run: as §1
[34] = system: Cavia porcellus; assay: Antagonist activity was determined by the ability to inhibit of LTD4 (leukotriene D4) induced bronchospasm when administered per orally; assay type: functional; conditions: po; how it was run: as §2
[35] = organism: Cavia porcellus; assay: relative potency antagonist on LTD4-induced contraction of isolated guinea pig; assay type: functional; how it was run: as §3
[36] = target: Cyclooxygenase (Rattus norvegicus); assay: Ability to inhibit Prostaglandin G/H synthase in rat
[37] = system: Cavia porcellus; assay: Inhibition of Ovalbumin (OA) induced bronchospasm in the guinea pig when administered perorally (50 mg/kg); NA means not active,<10%inhibition; assay type: functional, organism-based; how it was run: as §2

## O=C1OC(c2cccc(OCc3ccc4ccccc4n3)c2)CN1Cc1ccc2ccccc2n1 (stereo unspecified)
[1]
  inhibition: 50%
[2]
  inhibition: 31%

## C#CCN(C)C[C@H](O)c1cccc(OCc2ccc3ccccc3n2)c1
[3]
  inhibition: 41%

## O=S(=O)(NCC(O)c1cccc(OCc2ccc3ccccc3n2)c1)C(F)(F)F (stereo unspecified)
[4]
  inhibition in vivo at 25 mg/kg: 29%
[5]
  inhibition in vivo at 25 mg/kg: -53%
[3]
  inhibition: 83%

## CN(C[C@H](O)c1cccc(OCc2ccc3ccccc3n2)c1)C(=O)c1ccncc1
[2]
  inhibition: 31%

## O=C(NCC(O)c1cccc(OCc2ccc3ccccc3n2)c1)c1ccccn1 (stereo unspecified)
[3]
  inhibition: 20%

## CCOC(=O)N(C)C[C@H](O)c1cccc(OCc2ccc3ccccc3n2)c1
[1]
  inhibition: 20%
[2]
  inhibition: 71%

## CCCc1c(OCCCCc2nnn[nH]2)ccc(C(C)=O)c1O [TOMELUKAST]
[6]
  ED50: 19 mg/kg
[7]
  ED50: 38 mg/kg
[8]
  Potency: 1
[9]
  Potency: 1
[10]
  Potency: 1
[11]
  Potency: 1
[12]
  ED50: 6 mg/kg
[13]
  ED50: 32 mg/kg
[14]
  pkb: 6.55
[15]
  Potency: 1

## O=C(NCC(O)c1cccc(OCc2ccc3ccccc3n2)c1)c1cccs1 (stereo unspecified)
[16]
  inhibition: inactive
[3]
  inhibition: 82%

## COC(=O)C1CCCN1C(=O)N(C)C[C@H](O)c1cccc(OCc2ccc3ccccc3n2)c1 (stereo partly specified)
[1]
  inhibition: 23%
[2]
  inhibition: 71%

## CCNC(=O)N(C)CC(O)c1cccc(OCc2ccc3ccccc3n2)c1 (stereo unspecified)
[17]
  Inhibition: 46%
[18]
  inhibition: inactive
[2]
  inhibition: 82%

## CCC(=O)N(C)C[C@H](O)c1cccc(OCc2nc3ccccc3n2C)c1
[1]
  inhibition: 66%
[19]
  inhibition: 13%
[2]
  inhibition: 51%

## c1ccc(C2=NCC(c3cccc(OCc4ccc5ccccc5n4)c3)O2)nc1 (stereo unspecified)
[4]
  inhibition in vivo at 25 mg/kg: 87%
[2]
  inhibition: 92%

## O=C(NCC(O)c1cccc(OCc2ccc3ccccc3n2)c1)c1ccccc1 (stereo unspecified)
[3]
  inhibition: 18%

## c1cc(OCc2ccc3ccccc3n2)cc(C2CN=C(c3ccncc3)O2)c1 (stereo unspecified)
[20]
  inhibition: inactive
[3]
  inhibition: 77%

## CN(C[C@H](O)c1cccc(OCc2ccc3ccccc3n2)c1)C(=O)N(c1ccccc1)c1ccccc1
[2]
  inhibition: 21%

## O=C1NCC(c2cccc(OCc3ccc4ccccc4n3)c2)O1 (stereo unspecified)
[3]
  inhibition: 66%

## CN1CC(c2cccc(OCc3ccc4ccccc4n3)c2)OC1=S (stereo unspecified)
[21]
  inhibition: inactive

## CNC(=O)N(C)CC(O)c1cccc(OCc2ccc3ccccc3n2)c1 (stereo unspecified)
[4]
  inhibition in vivo at 25 mg/kg: 95%
[22]
  pInhibition: 92%

## CCN(CC)C(=O)N(C)CC(=O)c1cccc(OCc2ccc3ccccc3n2)c1
[2]
  inhibition: 26%

## CN1CC(c2cccc(OCc3nc4ccccc4s3)c2)OC1=O (stereo unspecified)
[23]
  inhibition: inactive

## CN(C)S(=O)(=O)N(C)C[C@H](O)c1cccc(OCc2ccc3ccccc3n2)c1
[24]
  inhibition: inactive
[19]
  inhibition: 33%
[2]
  inhibition: 56%

## CCOC(=O)CC1=NCC(c2cccc(OCc3ccc4ccccc4n3)c2)O1 (stereo unspecified)
[3]
  inhibition: 77%

## CN1CC(c2cccc(OCc3nc4ccccc4n3C)c2)OC1=O (stereo unspecified)
[4]
  inhibition in vivo at 25 mg/kg: 68%
[2]
  inhibition: 65%

## CCNC(=O)O[C@@H](CN(C)C(=O)N(CC)CC)c1cccc(OCc2ccc3ccccc3n2)c1
[1]
  inhibition: 80%
[25]
  inhibition: inactive
[2]
  inhibition: 54%

## CCN(CC)C(=O)N(C)C[C@H](O)c1cccc(OCc2nc3ccccc3s2)c1
[1]
  inhibition: 36%
[17]
  Inhibition: 41%
[2]
  inhibition: 59%

## NCC(O)c1cccc(OCc2ccc3ccccc3n2)c1 (stereo unspecified)
[2]
  inhibition: 23%

## c1ccc(C2=NCC(c3cccc(OCc4ccc5ccccc5n4)c3)O2)cc1 (stereo unspecified)
[3]
  inhibition: 11%

## CCC1=NCC(c2cccc(OCc3ccc4ccccc4n3)c2)O1 (stereo unspecified)
[26]
  inhibition: inactive
[2]
  inhibition: 80%

## c1cc(OCc2ccc3ccccc3n2)cc(C2CN=C(c3cccs3)O2)c1 (stereo unspecified)
[2]
  inhibition: 41%

## CN1C[C@@H](c2cccc(OCc3ccc4ccccc4n3)c2)OC1=O
[1]
  inhibition: 56%
[27]
  ED50: 95 mg/kg
[17]
  Inhibition: 56%
[28]
  ED50: 42 mg/kg
[29]
  Potency: 2
[30]
  Potency: 1.1
[31]
  Potency: 2.2
[32]
  Potency: 2.5
[33]
  ED50: 12 mg/kg
[34]
  ED50: 36 mg/kg
[35]
  Potency: 3
[14]
  pkb: 6.09
[36]
  IC50: > 100 µM
[19]
  inhibition: 56%
[2]
  inhibition: 91%

## CCOC(=O)NCC(O)c1cccc(OCc2ccc3ccccc3n2)c1 (stereo unspecified)
[3]
  inhibition: 36%

## CN1C[C@H](c2cccc(OCc3ccc4ccccc4n3)c2)OC1=O
[26]
  inhibition: inactive
[2]
  inhibition: 99%

## CCN(CC)C(=O)N(C)C[C@H](O)c1cccc(OCc2nc3ccccc3n2C)c1
[1]
  inhibition: 84%
[37]
  inhibition: inactive
[19]
  inhibition: 38%
[2]
  inhibition: 77%

## CN(C)C(=O)N(C)C[C@H](O)c1cccc(OCc2ccc3ccccc3n2)c1
[19]
  inhibition: 15%
[20]
  inhibition: 15%
[2]
  inhibition: 93%

## CCOC(=O)CC(=O)NCC(O)c1cccc(OCc2ccc3ccccc3n2)c1 (stereo unspecified)
[3]
  inhibition: 25%

## CCN(CC)C(=O)N(C)C[C@H](O)c1cccc(OCc2ccc3ccccc3n2)c1
[1]
  inhibition: 75%
[27]
  ED50: 55 mg/kg
[17]
  Inhibition: 25%
[28]
  ED50: 20 mg/kg
[29]
  Potency: 1.5
[30]
  Potency: 1.8
[31]
  Potency: 1.1
[32]
  Potency: 1.4
[33]
  ED50: 9 mg/kg
[34]
  ED50: 56 mg/kg
[14]
  pkB: 5.22
[15]
  Potency: 23

## CCN(CC)C(=O)N(CC)C[C@H](O)c1cccc(OCc2ccc3ccccc3n2)c1
[2]
  inhibition: 34%

## c1cncc(C2=NCC(c3cccc(OCc4ccc5ccccc5n4)c3)O2)c1 (stereo unspecified)
[16]
  inhibition: inactive
[20]
  inhibition: inactive
[3]
  inhibition: 86%
